Reference: ChEMBL document CHEMBL4513216, “Probing the Open Global Health Chemical Diversity Library for Multistage-Active Starting Points for Next-Generation Antimalarials” (ACS Infect Dis, 2020)

Assay: Toxicity liver stage against HepG2, at 10uM
Assay type: cell-based
Design: test concentration 10 uM, cell line HepG2-A16-CD81EGFP
Conditions: human, HepG2-A16-CD81EGFP cells; read-out: INHIBITION
In short: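 Uninfected HepG2-A16-CD81EGFP cells, 3 × 10^3 per well, 1536-well, plated on prespotted compound at 10 μM final, parasite-free screening media added to match infected plates; puromycin 10 μM positive, DMSO 0.5% negative; run in parallel with 48 h PbLuc assay at 37 °C, 5% CO2; viability by CellTiter-Glo luminescence, normalized to controls.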

Compound O=C(Nc1ccccn1)C1CC(=O)N(Cc2ccccn2)C1 (configuration not stated) has a cytotoxicity at 10 µM of 2.84%.

Work on O=C(NCCNc1ncccn1)C1CCN(CC(F)(F)F)CC1 yielded a cytotoxicity at 10 µM of -5.6%.

In the case of CC(C)N1[C@H](Cn2cncn2)C[C@@H]2CN(c3ncccn3)CC[C@@H]21, the cytotoxicity at 10 µM was 3.17%.

With Cc1cc(C[S+]([O-])CC(=O)Nc2c(C)cccc2C)no1 (configuration not stated) the cytotoxicity at 10 µM was -9.65%.

Compound N#Cc1cc(NC(=O)c2ccsc2)ccc1N1CCC(O)CC1 has a cytotoxicity at 10 µM of 4.77%.

With CN(Cc1cccs1)C(=O)CN1CCCC(Cn2cncn2)C1 (configuration not stated) the cytotoxicity at 10 µM was -3.95%.

CCN(CC)c1nc(C)cc(C(=O)Nc2cnn(CC)c2)n1 gave a cytotoxicity at 10 µM of -16.4%.

Work on CC(OCC(F)(F)F)C(=O)N1CCOCC1 (configuration not stated) yielded a cytotoxicity at 10 µM of -11.9%.

Work on COC1(CNC(=O)c2ccc3nsnc3c2)CCSC1 (configuration not stated) yielded a cytotoxicity at 10 µM of -1.36%.

Work on CC(=O)N1CCCC(C(=O)N2CCC(=Cc3cccc(F)c3)CC2)C1 (configuration not stated) yielded a cytotoxicity at 10 µM of 12%.

Cc1nccn1-c1cc(CNC(=O)CCS(=O)(=O)C2CCCC2)ccn1 showed a cytotoxicity at 10 µM of -1.71%.

Work on CCc1nc(CN(C)C2CCN(CC(F)(F)F)C2)no1 (configuration not stated) yielded a cytotoxicity at 10 µM of -16.8%.

Cc1noc(C)c1CN1CCOCC12CCN(c1cnccn1)CC2 showed a cytotoxicity at 10 µM of -101%.

In the case of COc1ccc(CNC(=O)NC2CCN(CC(F)F)CC2)cc1C, the cytotoxicity at 10 µM was 1.11%.

Work on CC(C)Nc1cc(N2CCC(n3cc(CCO)nn3)CC2)ncn1 yielded a cytotoxicity at 10 µM of 16.3%.

In the case of CN(C)C(=O)[C@H]1CCS(=O)(=O)[C@@H]2CN(c3ncccn3)C[C@H]12, the cytotoxicity at 10 µM was -103%.

In the case of Cc1nn(C)cc1-c1cc(C(=O)N2CCc3ncc(Cl)cc3C2)no1, the cytotoxicity at 10 µM was 1.18%.

Cc1cc(C(=O)NCCN2CCN(S(C)(=O)=O)CC2)no1 gave a cytotoxicity at 10 µM of -6.29%.

Compound COCCN1CC[C@]2(CN(C(=O)c3ccc[nH]3)C[C@H]2C)C1=O has a cytotoxicity at 10 µM of 2.53%.

For Cc1noc(C(C)C)c1C(=O)NCc1cc(F)cc(F)c1, the cytotoxicity at 10 µM was -5.54%.

In the case of CCc1ncc2c(n1)CN(Cc1nc(-c3cccnc3)no1)CC2, the cytotoxicity at 10 µM was -1.62%.

With CC(C)N1CCOCC2(CN(Cc3cccs3)CCO2)C1 (configuration not stated) the cytotoxicity at 10 µM was 3.71%.

For CCCc1nc2c(c(C)c(C)n2Cc2ccccn2)c(N)c1CC, the cytotoxicity at 10 µM was 23.3%.

For c1csc(-c2nc(CN3CCCCC3Cn3cccn3)co2)c1 (configuration not stated), the cytotoxicity at 10 µM was 3.22%.

CCOc1cc(CNC(=O)NCc2nc(C)c(C)s2)ccn1 showed a cytotoxicity at 10 µM of -2.49%.

Work on CS(=O)(=O)CCn1ccc(NCc2ccc(C#N)cc2)n1 yielded a cytotoxicity at 10 µM of 6.56%.

In the case of CN1CCN2CCN(Cc3cnc(NCc4ccccc4)nc3)CC2C1 (configuration not stated), the cytotoxicity at 10 µM was -16.8%.

Work on c1coc(-c2noc(CN3CCc4c(ncn4C4CC4)C3)n2)c1 yielded a cytotoxicity at 10 µM of -8.12%.

In the case of CO[C@H]1CCN(C(=O)Cc2ccccn2)[C@H]1Cc1ccncc1, the cytotoxicity at 10 µM was 2.26%.

In the case of CCOc1cccc2c1OCC(=O)N(c1ccc3c(c1)OCO3)C2, the cytotoxicity at 10 µM was 17.1%.

Cc1ccc(C(CCNCCCN(C)C)C2CCOC(C)(C)C2)cc1 (configuration not stated) showed a cytotoxicity at 10 µM of -3.32%.

Work on O=C(NCc1cccnc1-n1cncn1)C1CC2(CCNCC2)CN1 (configuration not stated) yielded a cytotoxicity at 10 µM of 2.08%.

Compound CN(C)C(=O)Cc1nc(CN2CCCCC2Cn2cccn2)cs1 (configuration not stated) has a cytotoxicity at 10 µM of 6.04%.

O=C(CN1C(=O)CCNC1=O)N1CCC2(CCc3ccccc32)CC1 gave a cytotoxicity at 10 µM of -11.2%.

Cc1cc(C)c(NC(=O)Nc2cnn(CC(O)CN(C)C)c2)c(C)c1 (configuration not stated) showed a cytotoxicity at 10 µM of 12.5%.

In the case of N#CC1(C(=O)N2C[C@H](Nc3ccnc(N)n3)[C@@H](C3CC3)C2)CCOCC1, the cytotoxicity at 10 µM was -1.2%.

COc1nn(C)c2c1CCCN(C(=O)c1ccc3ccccc3n1)C2 gave a cytotoxicity at 10 µM of 13.7%.

Work on Cn1cc(CNC2CCCN(Cc3noc(C4CC4)n3)C2)cn1 (configuration not stated) yielded a cytotoxicity at 10 µM of -9.52%.

In the case of Cc1nc2ccccn2c1CN(Cc1cccnc1)CC1CCCO1 (configuration not stated), the cytotoxicity at 10 µM was -7.1%.

Work on COC(=O)CNC(=O)Cn1ccc2cccc(OC)c21 yielded a cytotoxicity at 10 µM of -34.9%.

With COc1ccc(Cl)cc1S(=O)(=O)N(C)CC(=O)Nc1cccnc1 the cytotoxicity at 10 µM was 0.192%.

Compound Cc1nc(NC2CC(C)(C)NC(C)(C)C2)c2c(n1)c(C)nn2C has a cytotoxicity at 10 µM of -11.5%.

Work on COC(=O)N1CCC(NC(=O)Cn2cc(C)c3ccccc32)CC1 yielded a cytotoxicity at 10 µM of -2.37%.

Work on CSc1ccc(NCC(=O)NCC2CC2)cc1F yielded a cytotoxicity at 10 µM of 0.936%.

Work on CN(C)C(=O)c1cc(NC(=O)N2CCCC(C(F)(F)F)C2)ccn1 (configuration not stated) yielded a cytotoxicity at 10 µM of -3.58%.

In the case of CC(C)c1nn(C)cc1CNCc1cccc(N(C)C)c1, the cytotoxicity at 10 µM was -0.509%.

Compound CSCc1ccc(C(=O)NCCCNc2ccc(C(F)(F)F)cn2)cc1 has a cytotoxicity at 10 µM of 3.84%.

C=C(C)CN1CCC(NC(=O)NCCc2ccc(N(C)C)cc2)CC1 showed a cytotoxicity at 10 µM of 2.2%.

Work on CN(Cc1cccc(C(N)=O)c1)Cc1nc2c(cnn2C)c(=O)[nH]1 yielded a cytotoxicity at 10 µM of -2.97%.

OC1(CN2CCCCC2)CCN(c2cccc(C(F)(F)F)n2)C1 (configuration not stated) showed a cytotoxicity at 10 µM of -10.4%.

COCCN1CCC(NCc2c(C(C)C)nn(C)c2N(C)C)CC1 gave a cytotoxicity at 10 µM of 11.6%.

O=C(NCc1nccn1CCc1ccccc1)NCC1(O)CCC1 gave a cytotoxicity at 10 µM of -2.97%.

In the case of O=C(Nc1cnc2n1CCCC2)c1cccc(OCC(F)(F)F)c1, the cytotoxicity at 10 µM was -0.651%.

Compound CC(Cn1cccn1)NCCCc1nc(-c2cccs2)no1 (configuration not stated) has a cytotoxicity at 10 µM of -9.8%.

CC(C)c1nc(S(=O)(=O)N2CCSc3ccccc32)c[nH]1 gave a cytotoxicity at 10 µM of 2.7%.

Cc1cc(C)n(C2CN(Cc3ccccn3)C2)n1 gave a cytotoxicity at 10 µM of -3.67%.

In the case of N#Cc1cccc(CN2CC[C@@H]3[C@@H]2CC(=O)N3Cc2ccncc2)c1, the cytotoxicity at 10 µM was -73.7%.

Compound Cc1nn(CCNc2ncnc3c2NC(=O)CN3)c(C)c1Cl has a cytotoxicity at 10 µM of 10.5%.

In the case of CC(C(=O)N1CCCN(c2ccccc2C#N)CC1)n1cccn1 (configuration not stated), the cytotoxicity at 10 µM was -8.3%.

With CCC(CC)NC(=O)CN1CCN(C(=O)N(C)C)CC1 the cytotoxicity at 10 µM was -3.7%.

CN(c1ncccc1CNC(=O)c1csnn1)C1CCCCC1 gave a cytotoxicity at 10 µM of -9.31%.

In the case of COCCN(Cc1ccoc1)C(=O)c1c(F)cccc1F, the cytotoxicity at 10 µM was 10.6%.

CCS(=O)(=O)N1CCc2c(cccc2NC(=O)NCCOC)C1 showed a cytotoxicity at 10 µM of 2.17%.

In the case of Cc1ccc2c(n1)N(CC1CC1)CCN(Cc1ccco1)C2, the cytotoxicity at 10 µM was 2.75%.

Work on c1cnc2[nH]c(C3CCCC3)c(CN3CCOCC3)c2c1 yielded a cytotoxicity at 10 µM of -1.06%.

CCc1nsc(N2CCN(C(=O)c3ccnc(N(C)C)c3)CC2)n1 showed a cytotoxicity at 10 µM of -2.48%.

COc1ccc(NC(C)=O)cc1S(=O)(=O)Nc1ccon1 showed a cytotoxicity at 10 µM of 1.08%.

In the case of CSCC(C)(O)CNC(=O)c1cc(Cl)ccc1Cl (configuration not stated), the cytotoxicity at 10 µM was 9.88%.

Compound CC(C)N1c2sc(-c3ccsc3)nc2CC1C(=O)NC1CC1 (configuration not stated) has a cytotoxicity at 10 µM of 8.67%.

In the case of COCCN(C/C=C/c1ccccc1)Cc1ncc[nH]1, the cytotoxicity at 10 µM was 7.8%.

CN(C)CC1(O)CCCN(c2nc(-c3ccccc3)no2)CC1 (configuration not stated) gave a cytotoxicity at 10 µM of -4.6%.

In the case of Cc1noc2ncc(S(=O)(=O)Nc3cc(C(C)(C)C)n[nH]3)cc12, the cytotoxicity at 10 µM was 3.26%.

Work on CC(C)(C)CC(=O)NCC(=O)NS(=O)(=O)c1cccnc1 yielded a cytotoxicity at 10 µM of -3.13%.

Compound COCCN1C(=O)CCC12CCCN(C(=O)NC(C)C)CC2 (configuration not stated) has a cytotoxicity at 10 µM of 1.32%.

In the case of Cn1cccc1C(=O)N1CCC2(CCN(C(=O)c3cccnc3)C2)CC1, the cytotoxicity at 10 µM was -102%.

Work on Cc1ccc(-c2csc3c(=O)[nH]c(N4CCCC(C(N)=O)C4)nc23)cc1 (configuration not stated) yielded a cytotoxicity at 10 µM of -3.09%.

c1ccc(NC[C@@H]2CCC[C@@H]3CN(c4ncccn4)C[C@@H]32)nc1 showed a cytotoxicity at 10 µM of -106%.

In the case of CCC(=O)N1CCC(c2nc(N3CCCCC3)ncc2S(C)(=O)=O)CC1, the cytotoxicity at 10 µM was 4.03%.

Cc1ncc(CN(C)C(=O)Nc2ccc(CN3CCOC3=O)cc2)s1 gave a cytotoxicity at 10 µM of -2.97%.

In the case of CCc1nnc(NC(=O)N(CCOC)Cc2ccc(C)o2)s1, the cytotoxicity at 10 µM was -18.8%.

In the case of COC1COC2(CCN(C(=O)c3cocn3)CC2)C1 (configuration not stated), the cytotoxicity at 10 µM was 9.64%.

In the case of CN(C)C(=O)CCS(=O)(=O)Cc1cc(Cl)c2c(c1)OCO2, the cytotoxicity at 10 µM was -5.09%.
